# Assay results published in ChEMBL document CHEMBL1143122, “Novel analogs of D-e-MAPP and B13. Part 1: synthesis and evaluation as potential anticancer agents” (Bioorg Med Chem, 2008).
# How the values were obtained:
# Assay type in all cases: functional
# PC-3 = assay: Antiproliferative activity against human PC3 cells after 48 hrs; settings: PC-3, 48 h
# In short: (§1)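 NCI 60-cell screen. Cells were grown in RPMI 1640 with 5% FBS and 2 mM L-glutamine, then plated at 5,000–40,000 cells/well according to doubling time and preincubated for 24 h at 37 °C in 5% CO2. Compounds were dissolved in DMSO at 400× the top final concentration and tested at five 10-fold dilutions from 10−4 to 10−8 M for 48 h. Growth was read spectrophotometrically; GI50 is 50% net protein reduction.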
# NCI-H522 = assay: Antiproliferative activity against human NCI-H522 cells after 48 hrs; settings: NCI-H522, 48 h; in short: as §1
# [1] = Antiproliferative activity against human NCI-ADR-RES cells after 48 hrs; in short: as §1
# HCT-116 = assay: Antiproliferative activity against human HCT116 cells after 48 hrs; settings: HCT-116, 48 h; in short: as §1
# NCI-H23 = assay: Antiproliferative activity against human NCI-H23 cells after 48 hrs; settings: NCI-H23, 48 h; in short: as §1
# HCC 2998 = assay: Antiproliferative activity against human HCC2998 cells after 48 hrs; settings: HCC 2998, 48 h; in short: as §1
# A549 = assay: Antiproliferative activity against human A549 cells after 48 hrs; settings: A549, 48 h; in short: as §1
# UO-31 = assay: Antiproliferative activity against human UO31 cells after 48 hrs; settings: UO-31, 48 h
# In short: (§2)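 NCI 60-cell-line screen. Lines grown in RPMI 1640 with 5% fetal bovine serum and 2 mM L-glutamine, plated at 5,000–40,000 cells/well according to doubling time, left 24 h at 37 °C in 5% CO2. Drug stocks in DMSO at 400-fold the top final concentration. Five 10-fold dilutions, 10−4 to 10−8 M, incubated 48 h. Growth read spectrophotometrically as net protein; GI50 taken as 50% reduction.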
# SK-MEL-2 = assay: Antiproliferative activity against human SKMEL2 cells after 48 hrs; settings: SK-MEL-2, 48 h; in short: as §1
# NCI-H460 = assay: Antiproliferative activity against human NCI-H460 cells after 48 hrs; settings: NCI-H460, 48 h; in short: as §1
# BT-549 = assay: Antiproliferative activity against human BT549 cells after 48 hrs; settings: BT-549, 48 h; in short: as §1
# TK-10 = assay: Antiproliferative activity against human TK10 cells after 48 hrs; settings: TK-10, 48 h; in short: as §2
# MDA-MB-435 = assay: Antiproliferative activity against human MDA-MB-435 cells after 48 hrs; settings: Homo sapiens, MDA-MB-435, 48 h; in short: as §1
# HOP-92 = assay: Antiproliferative activity against human HOP92 cells after 48 hrs; settings: HOP-92, 48 h; in short: as §1
# SF-295 = assay: Antiproliferative activity against human SF295 cells after 48 hrs; settings: SF-295, 48 h; in short: as §1
# SF-268 = assay: Antiproliferative activity against human SF268 cells after 48 hrs; settings: SF-268, 48 h; in short: as §1
# SF-539 = assay: Antiproliferative activity against human SF539 cells after 48 hrs; settings: SF-539, 48 h; in short: as §1
# MOLT-4 = assay: Antiproliferative activity against human MOLT4 cells after 48 hrs; settings: MOLT-4, 48 h; in short: as §1
# DU-145 = assay: Antiproliferative activity against human DU145 cells after 48 hrs; settings: DU-145, 48 h; in short: as §1
# OVCAR-4 = assay: Antiproliferative activity against human OVCAR4 cells after 48 hrs; settings: OVCAR-4, 48 h; in short: as §1
# MDA-MB-231 = assay: Antiproliferative activity against human MDA-MB-231 cells after 48 hrs; settings: MDA-MB-231, 48 h; in short: as §1
# K562 = assay: Antiproliferative activity against human K562 cells after 48 hrs; settings: K562, 48 h; in short: as §1
# SK-OV-3 = assay: Antiproliferative activity against human SKOV3 cells after 48 hrs; settings: SK-OV-3, 48 h; in short: as §1
# ACHN = assay: Antiproliferative activity against human ACHN cells after 48 hrs; in short: as §1
# U-251 = assay: Antiproliferative activity against human U251 cells after 48 hrs; settings: U-251, 48 h; in short: as §2
# 786-0 = assay: Antiproliferative activity against human 786-0 cells after 48 hrs; settings: 786-0, 48 h; in short: as §1
# A498 = assay: Antiproliferative activity against human A498 cells after 48 hrs; settings: A498, 48 h, read-out: Log TGI (converted); in short: as §1
# COLO 205 = assay: Antiproliferative activity against human COLO205 cells after 48 hrs; settings: COLO 205, 48 h; in short: as §1
# RPMI-8226 = assay: Antiproliferative activity against human RPMI8226 cells after 48 hrs; settings: RPMI-8226, 48 h; in short: as §1
# LOX IMVI = assay: Antiproliferative activity against human LOXIMVI cells after 48 hrs; in short: as §1
# Malme-3M = assay: Antiproliferative activity against human MALME3M cells after 48 hrs; in short: as §1
# SK-MEL-28 = assay: Antiproliferative activity against human SKMEL28 cells after 48 hrs; settings: SK-MEL-28, 48 h; in short: as §1
# [2] = read-out: Log LC50 (the source's name) (converted)
smiles,measurement,setting,value
CCCCCCCCCCCCCCN[C@@H](C)[C@H](O)c1ccccc1,GI50,PC-3,2.04 µM
same,TGI,PC-3; read-out: Log TGI (converted),3.72 µM
same,GI50,NCI-H522,2.04 µM
same,CC50,NCI-H522; [2],7.41 µM
same,TGI,NCI-H522; read-out: Log TGI (converted),3.89 µM
same,GI50,[1],1.7 µM
same,TGI,[1]; read-out: Log TGI (converted),3.39 µM
same,GI50,HCT-116,1.86 µM
same,LC50,HCT-116,6.46 µM
same,TGI,HCT-116; read-out: Log TGI (converted),3.47 µM
same,GI50,NCI-H23,1.82 µM
same,CC50,NCI-H23; [2],6.76 µM
same,TGI,NCI-H23; read-out: Log TGI (converted),3.55 µM
same,GI50,HCC 2998,1.82 µM
same,CC50,HCC 2998; [2],5.75 µM
same,TGI,HCC 2998; read-out: Log TGI (converted),3.24 µM
same,GI50,A549,1.91 µM
same,CC50,A549; [2],7.08 µM
same,TGI,A549; read-out: Log TGI (converted),3.63 µM
same,GI50,UO-31,1.74 µM
same,LC50,UO-31,6.61 µM
same,TGI,UO-31; read-out: Log TGI (converted),3.39 µM
same,GI50,SK-MEL-2,1.78 µM
same,TGI,SK-MEL-2; read-out: Log TGI (converted),3.72 µM
same,GI50,NCI-H460,1.91 µM
same,CC50,NCI-H460; [2],6.31 µM
same,TGI,NCI-H460; read-out: Log TGI (converted),3.47 µM
same,GI50,BT-549,1.51 µM
same,LC50,BT-549,5.75 µM
same,TGI,BT-549; read-out: Log TGI (converted),2.95 µM
same,GI50,TK-10,2 µM
same,CC50,TK-10; [2],6.17 µM
same,TGI,TK-10; read-out: Log TGI (converted),3.47 µM
same,GI50,MDA-MB-435,1.78 µM
same,LC50,MDA-MB-435,5.75 µM
same,TGI,MDA-MB-435; read-out: Log TGI (converted),3.24 µM
same,GI50,HOP-92,1.51 µM
same,TGI,HOP-92; read-out: Log TGI (converted),3.09 µM
same,GI50,SF-295,1.78 µM
same,LC50,SF-295,6.46 µM
same,TGI,SF-295; read-out: Log TGI (converted),3.39 µM
same,GI50,SF-268,1.78 µM
same,LC50,SF-268,6.61 µM
same,TGI,SF-268; read-out: Log TGI (converted),3.39 µM
same,GI50,SF-539,1.78 µM
same,TGI,SF-539; read-out: Log TGI (converted),3.39 µM
same,GI50,MOLT-4,2.29 µM
same,TGI,MOLT-4; read-out: Log TGI (converted),4.68 µM
same,GI50,DU-145,1.86 µM
same,CC50,DU-145; [2],6.46 µM
same,TGI,DU-145; read-out: Log TGI (converted),3.47 µM
same,GI50,OVCAR-4,2 µM
same,LC50,OVCAR-4,3.72 µM
same,TGI,OVCAR-4; read-out: Log TGI (converted),6.92 µM
same,GI50,MDA-MB-231,1.91 µM
same,LC50 (50% lethal concentration),MDA-MB-231,6.46 µM
same,TGI,MDA-MB-231; read-out: Log TGI (converted),3.55 µM
same,GI50,K562,1.66 µM
same,LC50,K562,7.41 µM
same,TGI,K562; read-out: Log TGI (converted),3.55 µM
same,GI50,SK-OV-3,2.34 µM
same,CC50,SK-OV-3; [2],9.77 µM
same,TGI,SK-OV-3; read-out: Log TGI (converted),4.79 µM
same,GI50,ACHN,1.78 µM
same,CC50,ACHN; [2],6.03 µM
same,TGI,ACHN; read-out: Log TGI (converted),3.31 µM
same,GI50,U-251,1.82 µM
same,CC50,U-251; [2],5.89 µM
same,TGI,U-251; read-out: Log TGI (converted),3.24 µM
same,GI50,786-0,1.58 µM
same,CC50,786-0; [2],5.89 µM
same,TGI,786-0; read-out: Log TGI (converted),3.09 µM
same,TGI,A498,10 µM
same,GI50,COLO 205,1.74 µM
same,CC50,COLO 205; [2],6.17 µM
same,TGI,COLO 205; read-out: Log TGI (converted),3.31 µM
same,GI50,RPMI-8226,2 µM
same,TGI,RPMI-8226; read-out: Log TGI (converted),4.37 µM
same,GI50,LOX IMVI,1.78 µM
same,LC50,LOX IMVI,5.89 µM
same,TGI,LOX IMVI; read-out: Log TGI (converted),3.24 µM
same,GI50,Malme-3M,2.04 µM
same,LC50,Malme-3M,6.46 µM
same,TGI,Malme-3M; read-out: Log TGI (converted),3.63 µM
same,GI50,SK-MEL-28,1.91 µM
same,LC50,SK-MEL-28,6.31 µM
same,TGI,SK-MEL-28; read-out: Log TGI (converted),3.47 µM
